The source made the active and inactive calls. No cut-off for these calls is given here.
Columns and labels:
HCT-116 [1] = assay: Antitumor activity against human HCT116 cells xenografted in BALB/c nu mouse assessed as tumor growth inhibition at 60 mg/kg, po qd for 19 days relative to control; format: functional
Procedure, shortened: (§1)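 Female athymic BALB/c-nu mice, 5–6 weeks old, were inoculated subcutaneously in the right flank with RPMI1640/10% FBS-cultured tumor cells (5 × 10^6 for MDA-MB-231). At about 100 mm3 (~10 days), mice were randomized 6 per group and dosed orally or intraperitoneally for 19 days. Vehicle controls received PBS containing DMSO. TGI = (control − treated mean tumor weight)/control mean tumor weight, at end of treatment.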

[2] = Antiproliferative activity against human ES2 cells after 48 hrs by MTT assay; format: functional, cell-based; settings: ES-2, 48 h
Procedure, shortened: (§2)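 Cells kept in RPMI1640 with 10% FBS at 37 °C, 5% CO2. Cells were passaged into 96-well plates the day before dosing and left ≥4 h before compound addition. Exposure was 48 h, then 0.5% MTT for 4 h. Formazan was extracted with DMSO for 15 min and read at 570 nm. IC50 was derived from inhibition ratios; mean of three experiments.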

[3] = molecular target: T1, Protein deacetylase HDAC6 (Homo sapiens, UniProt Q9UBN7); assay: Inhibition of HDAC6 using Boc-Lys (acetyl)-AMC as substrate after 30 mins by fluorescence assay
T1 sequence (Q9UBN7 whole entry): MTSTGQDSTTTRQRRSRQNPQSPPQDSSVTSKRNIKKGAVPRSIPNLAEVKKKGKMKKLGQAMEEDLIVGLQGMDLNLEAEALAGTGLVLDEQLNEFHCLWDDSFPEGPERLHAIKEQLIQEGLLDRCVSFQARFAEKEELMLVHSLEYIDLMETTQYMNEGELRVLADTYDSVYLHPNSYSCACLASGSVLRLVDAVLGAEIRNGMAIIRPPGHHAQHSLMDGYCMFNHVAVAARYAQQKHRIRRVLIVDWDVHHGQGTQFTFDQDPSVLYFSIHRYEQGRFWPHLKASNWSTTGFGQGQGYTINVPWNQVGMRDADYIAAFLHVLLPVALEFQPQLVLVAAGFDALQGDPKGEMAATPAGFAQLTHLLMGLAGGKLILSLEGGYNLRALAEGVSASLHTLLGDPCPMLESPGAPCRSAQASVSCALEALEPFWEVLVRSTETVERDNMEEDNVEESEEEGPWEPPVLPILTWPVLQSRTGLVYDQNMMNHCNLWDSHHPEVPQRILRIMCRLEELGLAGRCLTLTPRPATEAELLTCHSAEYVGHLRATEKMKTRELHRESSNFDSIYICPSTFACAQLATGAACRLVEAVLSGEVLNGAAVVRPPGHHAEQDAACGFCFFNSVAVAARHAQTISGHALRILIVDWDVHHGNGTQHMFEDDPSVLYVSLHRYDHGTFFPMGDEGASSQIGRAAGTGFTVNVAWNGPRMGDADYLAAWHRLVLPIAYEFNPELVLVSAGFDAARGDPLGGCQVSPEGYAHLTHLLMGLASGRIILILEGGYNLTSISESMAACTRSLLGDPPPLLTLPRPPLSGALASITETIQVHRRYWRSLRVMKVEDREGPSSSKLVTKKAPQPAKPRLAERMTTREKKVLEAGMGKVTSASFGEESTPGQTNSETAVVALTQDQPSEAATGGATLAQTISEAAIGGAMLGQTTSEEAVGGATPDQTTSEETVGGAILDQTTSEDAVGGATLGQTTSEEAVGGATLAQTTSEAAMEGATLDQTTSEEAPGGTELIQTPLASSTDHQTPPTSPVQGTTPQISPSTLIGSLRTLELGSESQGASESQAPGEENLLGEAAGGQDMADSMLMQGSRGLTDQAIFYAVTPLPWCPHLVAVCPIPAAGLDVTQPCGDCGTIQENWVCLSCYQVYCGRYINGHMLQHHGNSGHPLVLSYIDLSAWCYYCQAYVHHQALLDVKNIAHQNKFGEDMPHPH
Procedure, shortened: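 Enzyme (HeLa nuclear extract, HDAC6 or HDAC8) preincubated 5 min with a series of compound concentrations. Fluorogenic Boc-Lys(acetyl)-AMC substrate then added and incubated 37 °C for 30 min. Reaction stopped with developer containing trypsin and TSA, 20 min at 37 °C. Fluorescence read at ex 390/em 460 nm. Inhibition taken relative to control wells; IC50 from regression of concentration/inhibition data.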

Mus musculus [4] = assay: Toxicity in mouse H22 cells xenografted Kunming mouse assessed as signs of organ toxicity at 90 mg/kg, po qd for 19 days; format: organism-based; parameters: dose 90 mg/kg, route oral; settings: in vivo, 456 h
Mus musculus [5] = assay: Toxicity in human MDA-MB-231 cells xenografted BALB/c nu mouse assessed as change in body weight at 90 mg/kg, po qd for 19 days; format: organism-based; parameters: dose 90 mg/kg, route oral; settings: in vivo, 456 h
Procedure, shortened: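 Female BALB/c-nu mice, 5–6 weeks old, bearing subcutaneous right-flank xenografts. Mice were randomized 6 per group at about 100 mm3 tumor size. Dosing was oral or intraperitoneal for 19 days; controls received an equal volume of PBS containing DMSO. Body weight was monitored regularly during treatment, and tumors were measured by caliper every three days.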

HCT-116 [6] = assay: Antitumor activity against human HCT116 cells xenografted in BALB/c nu mouse assessed as tumor growth inhibition administered as po qd for 19 days relative to control; format: functional, organism-based; procedure, shortened: as §1
K562 = assay: Antiproliferative activity against human K562 cells after 48 hrs by MTT assay; format: functional, cell-based; settings: K562, 48 h; procedure, shortened: as §2
MDA-MB-231 = assay: Antitumor activity against human MDA-MB-231 cells xenografted in BALB/c nu mouse assessed as tumor growth inhibition at 60 mg/kg, ip qd for 19 days relative to control; format: functional; settings: route intraperitoneal; procedure, shortened: as §1
MCF7 = assay: Antiproliferative activity against human MCF7 cells after 48 hrs by MTT assay; format: functional, cell-based; settings: MCF7, 48 h
Mus musculus [7] = assay: Toxicity in human HCT116 cells xenografted BALB/c nu mouse assessed as signs of organ toxicity at 90 mg/kg, po qd for 19 days; format: organism-based, HCT-116; parameters: dose 90 mg/kg, route oral; settings: in vivo, 456 h
HeLa = assay: Antiproliferative activity against human HeLa cells after 48 hrs by MTT assay; format: functional, cell-based; procedure, shortened: as §2
Mus musculus [8] = assay: Toxicity in mouse H22 cells xenografted Kunming mouse assessed as signs of organ toxicity at 60 mg/kg, po qd for 19 days; format: organism-based; parameters: dose 60 mg/kg, route oral; settings: in vivo, 456 h
HCT-116 [9] = assay: Antitumor activity against human HCT116 cells xenografted in BALB/c nu mouse assessed as tumor growth inhibition at 90 mg/kg, po qd for 19 days relative to control; format: functional
[10] = molecular target: 72 kDa type IV collagenase (Homo sapiens) (UniProt P08253); assay: Inhibition of MMP2
HCT-116 [11] = assay: Antiproliferative activity against human HCT116 cells after 48 hrs by MTT assay; format: functional, cell-based; settings: HCT-116, 48 h; procedure, shortened: as §2
[12] = Mus musculus, HCT-116, 456 h, read-out: TGI

72 kDa type IV collagenase (Homo sapiens), sequence (P08253 110-660 limits assumed): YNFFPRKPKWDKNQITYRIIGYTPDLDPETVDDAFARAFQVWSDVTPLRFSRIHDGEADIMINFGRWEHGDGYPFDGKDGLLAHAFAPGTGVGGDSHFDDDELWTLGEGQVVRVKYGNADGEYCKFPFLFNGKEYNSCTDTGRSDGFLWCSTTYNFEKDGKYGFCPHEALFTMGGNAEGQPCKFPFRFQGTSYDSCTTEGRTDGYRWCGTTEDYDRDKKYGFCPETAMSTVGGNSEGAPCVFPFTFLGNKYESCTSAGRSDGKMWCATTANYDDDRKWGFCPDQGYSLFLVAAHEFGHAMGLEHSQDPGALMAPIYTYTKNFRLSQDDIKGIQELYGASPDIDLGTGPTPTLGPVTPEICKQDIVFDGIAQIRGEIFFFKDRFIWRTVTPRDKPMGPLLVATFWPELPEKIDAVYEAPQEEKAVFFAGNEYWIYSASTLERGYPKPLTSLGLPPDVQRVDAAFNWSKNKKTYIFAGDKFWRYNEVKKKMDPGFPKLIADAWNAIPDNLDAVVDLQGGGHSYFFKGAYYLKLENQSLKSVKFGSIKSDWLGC

IC50 [3]: 0.056 µM
IC50 (K562): 3.47 µM
IC50 (MCF7): 3.2 µM
IC50 (HeLa): 56.1 µM
inhibition [10]: inactive
IC50 (HCT-116 [11]): 0.77 µM
Compound: CC[C@H](C)[C@H](NC(=O)CC(C)(C)C)C(=O)N1Cc2cc(OCC(=O)NO)ccc2C[C@H]1C(=O)Nc1ccc(OC)cc1
T/C (HCT-116 [1]): 85%
inhibition in vivo at 60 mg/kg (HCT-116 [1]; [12]): 32%
IC50 [2]: 12.9 µM
Activity (Mus musculus [4]): Non-toxic
Activity (Mus musculus [5]): Non-toxic
TGI (HCT-116 [6]): Dose-dependent effect
inhibition in vivo at 60 mg/kg (MDA-MB-231; Mus musculus, MDA-MB-231, ip, 456 h, read-out: TGI): 45%
T/C (MDA-MB-231): 62%
Activity (Mus musculus [7]): Non-toxic
Activity (Mus musculus [8]): Non-toxic
T/C (HCT-116 [9]): 53%
inhibition in vivo at 90 mg/kg (HCT-116 [9]; [12]): 59%
